Inhibition and IC50 data for 18 compounds are collected here from ChEMBL document CHEMBL1240423, “Synthesis and evaluation of quinazolinone derivatives as inhibitors of NF-kappaB, AP-1 mediated transcription and eIF-4E mediated translational activation: inhibitors of multi-pathways involve in cancer” (Eur J Med Chem, 2010).

SMILES strings stand for the structures.

The subject of experiment [1] is HEK293. The experiment can be described thus: Inhibition of NF-kappaB expressed in HEK293 cells assessed as inhibition of TNF-alpha-induced transcriptional activation at 1 uM treated 24 hrs before TNFalpha challenge by luciferase reporter gene assay relative to control. The class given is cell-based. The method in brief: (§1)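 Luciferase reporter screen with each sample in triplicate in two or three independent experiments. Values are the average of those experiments. Rapamycin served as the reference eIF-4E inhibitor.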
On the technique in general: In a reporter assay the amount or activity of a reporter protein is the signal.

Experiment [2] concerns the target Transcription factor Jun (Homo sapiens) (UniProt P05412). The experiment can be described thus: Inhibition of AP1 expressed in HEK293 cells assessed as inhibition of PMA-induced transcriptional activation at 1 uM treated 24 hrs before PMA challenge by luciferase reporter gene assay relative to control. The experiment is classed as cell-based. The method in brief:
as §1

For experiment [3], the target named is Eukaryotic translation initiation factor 4E (Homo sapiens) (UniProt P06730). The experiment is described as follows: Inhibition of eIF-4E expressed in human FaDu cells assessed as inhibition of translational activation at 1 uM by luciferase reporter gene assay relative to control. The experiment is classed as cell-based. The gist of the method: as §1
Experiment [4] can be described thus: Inhibition of NF-kappaB expressed in HEK293 cells assessed as inhibition of TNF-alpha-induced transcriptional activation treated 24 hrs before TNFalpha challenge by luciferase reporter gene assay. The class given is cell-based. The gist of the method: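 Six-point dose response […] in ½-log steps, screened as in the primary reporter assay. IC50 calculated from the dose-response data.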

The test system of experiment [5] is HEK293. The experiment can be described thus: Inhibition of NF-kappaB expressed in HEK293 cells assessed as inhibition of TNF-alpha-induced transcriptional activation at 3.3 uM treated 2 hrs before TNFalpha challenge measured after 24 hrs by luciferase reporter gene assay relative to control. The experiment is classed as cell-based. The method in brief:
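Stably transfected NF-κB reporter cells plated, then after 24 h pretreated with compound at six concentrations for 2 h before 20 ng/ml TNF-α induction. Cells later lysed, luciferase activity read and normalized.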

The nature of experiment [6]: Inhibition of NF-kappaB expressed in HEK293 cells assessed as inhibition of TNF-alpha-induced transcriptional activation treated 2 hrs before TNFalpha challenge measured after 24 hrs by luciferase reporter gene assay. The experiment is classed as cell-based. The method in brief: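 Stably transfected NF-κB luciferase reporter cells were plated, and 24 h later given test compound at six concentrations for 2 h. TNF-α was then added at 20 ng/ml to induce transcription. Cells were then lysed, luciferase activity was recorded, and values were normalised.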

The test system of a further experiment is FaDu. The experiment can be described thus: Cytotoxicity against human FADU cells assessed as growth inhibition at 3.3 uM by MTT assay. The class given is functional.

Chain of Eukaryotic translation initiation factor 4E (Homo sapiens) (P06730 whole entry): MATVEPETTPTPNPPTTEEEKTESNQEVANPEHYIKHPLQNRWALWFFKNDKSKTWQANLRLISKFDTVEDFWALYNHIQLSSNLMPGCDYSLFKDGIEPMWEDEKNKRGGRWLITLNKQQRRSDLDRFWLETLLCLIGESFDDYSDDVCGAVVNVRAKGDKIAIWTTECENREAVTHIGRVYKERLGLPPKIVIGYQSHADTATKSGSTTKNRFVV
Chain of Transcription factor Jun (Homo sapiens) (P05412 whole entry): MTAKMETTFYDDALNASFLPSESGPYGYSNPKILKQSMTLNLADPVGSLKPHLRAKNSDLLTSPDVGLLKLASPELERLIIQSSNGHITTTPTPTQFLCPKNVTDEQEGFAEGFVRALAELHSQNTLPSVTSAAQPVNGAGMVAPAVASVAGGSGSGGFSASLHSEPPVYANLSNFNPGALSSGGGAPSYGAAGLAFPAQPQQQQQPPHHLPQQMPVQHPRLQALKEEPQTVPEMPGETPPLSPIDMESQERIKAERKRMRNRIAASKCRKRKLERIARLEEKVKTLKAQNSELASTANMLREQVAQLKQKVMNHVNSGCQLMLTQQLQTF

Broadly, the inhibition is the percentage by which the read-out fell short of the control. For the compound `O=c1c2ccccc2nc(-c2sc(Nc3ccccc3)nc2-c2ccccc2)n1-c1ccc(Cl)cc1`, the inhibition stood at 67% with HEK293 [1], 39% in experiment [2] and 38% in experiment [3].

A word on the IC50: it is the midpoint of a concentration-inhibition curve. Turning to `COc1ccc(-n2c(-c3sc(Nc4ccc(Cl)cc4)nc3-c3ccccc3)nc3ccccc3c2=O)cc1`, the inhibition is 46% in the experiment on HEK293 [1], 59% in experiment [2], 32% in experiment [3] and above 70% in the experiment on HEK293 [5]. The IC50 in experiment [4] came to 20 µM.

In the case of `Cc1nc(Nc2ccccc2)sc1-c1nc2ccccc2c(=O)n1-c1ccc(Cl)cc1`, the results for the inhibition (in the experiment on HEK293 [1]; in experiment [2]; in experiment [3]) were 66%, 29% and 67%, respectively. Besides, the IC50 in experiment [6] came out at 5.5 µM.

In the case of `CNc1nc(C)c(-c2nc3ccccc3c(=O)n2-c2ccc(Cl)cc2)s1`, the inhibition with HEK293 [1] came to 80%; in experiment [3] it was 61%. Further, the IC50 in experiment [4] came to 12 µM; in experiment [6], 3.3 µM. For the same compound, the inhibition at 3.3 µM in the experiment on FaDu stood at 20%.

Take `CCOC(=O)Nc1nc(C)c(-c2nc3ccccc3c(=O)n2-c2ccc(Cl)cc2)s1`: the inhibition in the experiment with HEK293 [1] was 54%; in experiment [2] it was 30%; in experiment [3] it was 50%; in the experiment on HEK293 [5], above 70%. In experiment [4], the IC50 is 16 µM.

Consider `CCOC(=O)Nc1nc(-c2ccccc2)c(-c2nc3ccccc3c(=O)n2-c2ccccc2)s1`, for which the inhibition was found to be 32% in the experiment on HEK293 [1] and 7% in experiment [2]. Moreover, in experiment [4], the IC50 is above 10 µM.

Regarding `O=c1c2ccccc2nc(-c2sc(Nc3ccc(Cl)cc3)nc2-c2ccccc2)n1-c1ccccc1`, the inhibition amounted to 71% in the experiment with HEK293 [1] and 57% in experiment [2].

For the compound `CCOC(=O)Nc1nc(-c2ccccc2)c(-c2nc3ccccc3c(=O)n2-c2ccc(Cl)cc2)s1`, the inhibition in the experiment with HEK293 [1] was found to be 24%; in experiment [2] it was 20%; in experiment [3], 18%.

On to `Cc1nc(Nc2ccc(Cl)cc2)sc1-c1nc2ccccc2c(=O)n1-c1ccc(Cl)cc1`, for which the inhibition was 79% in the experiment on HEK293 [1], 75% in experiment [2] and 26% in experiment [3]. Also, in experiment [4], the IC50 came out at 15 µM.

With `CNc1nc(-c2ccccc2)c(-c2nc3ccccc3c(=O)n2-c2ccccc2)s1`, the values for the inhibition (in the experiment with HEK293 [1]; in experiment [2]; in experiment [3]) were 71%, 58% and 33%, respectively.

In the case of `O=C(Nc1nc(-c2ccccc2)c(-c2nc3ccccc3c(=O)n2-c2ccccc2)s1)c1ccccc1`, the figures for the inhibition (in the experiment on HEK293 [1]; in experiment [2]; in experiment [3]) were 43%, 26% and 30%, respectively.

On to `COc1ccc(-n2c(-c3sc(NC(=O)c4ccccc4)nc3-c3ccccc3)nc3ccccc3c2=O)cc1`, for which the inhibition was determined as 12% in the experiment on HEK293 [1], 8% in experiment [2] and 31% in experiment [3].

Regarding `COc1ccc(-n2c(-c3sc(Nc4ccccc4)nc3-c3ccccc3)nc3ccccc3c2=O)cc1`, the inhibition in the experiment on HEK293 [1] was found to be 63%; in experiment [2], 19%; in experiment [3], 16%.

As to `CCOC(=O)Nc1nc(-c2ccccc2)c(-c2nc3ccccc3c(=O)n2-c2ccc(OC)cc2)s1`, the inhibition with HEK293 [1] came to 29%; in experiment [2] it was 34%; in experiment [3], 15%.

Consider `O=C(Nc1nc(-c2ccccc2)c(-c2nc3ccccc3c(=O)n2-c2ccc(Cl)cc2)s1)c1ccccc1`, for which the results for the inhibition (with HEK293 [1]; in experiment [2]; in experiment [3]) were 73%, 36% and 39%, respectively.

Turning to `CNc1nc(-c2ccccc2)c(-c2nc3ccccc3c(=O)n2-c2ccc(Cl)cc2)s1`, the inhibition in the experiment with HEK293 [1] is 72%; in experiment [2], 67%; in experiment [3], 40%. The IC50 in experiment [4] was above 250 µM.

With `O=c1c2ccccc2nc(-c2sc(Nc3ccccc3)nc2-c2ccccc2)n1-c1ccccc1`, the inhibition in the experiment on HEK293 [1] was 71%; in experiment [2], 51%; in experiment [3], 37%.

In the case of `O=c1c2ccccc2nc(-c2sc(Nc3ccc(Cl)cc3)nc2-c2ccccc2)n1-c1ccc(Cl)cc1`, the inhibition was 62% in the experiment with HEK293 [1], 47% in experiment [2], 34% in experiment [3] and above 70% with HEK293 [5]. Further, the IC50 in experiment [4] worked out at 3.3 µM.
